An excerpt weighted towards active compounds, which were near 12% of everything screened.
Lmaj promast: Leishmania major promastigote growth inhibition; AID 1063; inhibition, % at 10 µM; actives 9% (n = 200,000); Leishmania major promastigotes, resazurin fluorescence viability; in the data active = inhibition above about 50%;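 also: promastigotes grown with compound for 44 hours at 28 °C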
CHOP inhibitor: inhibitors of CHOP induction in ER stress response | CHO-K1 CHOP-promoter luciferase, tunicamycin-induced, 15-18 h | inhibition, % at 10 µM | actives 3.8% (n = 220,000) | AID 2732;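 active = compounds that reduced the stress-induced luciferase reporter signal by more than about 70% of percent inhibition, limit read from the data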
Dynein transport: dynein cargo transport inhibition | AID 1381 | z-score, hits read low | 3617.4 mouse cells, GR-EGFP nuclear translocation imaging; test concentration mostly 20 µM; stimulated with dexamethasone, 1 µM; stronger effect = lower value | actives 0.47% (n = 220,000);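 active = plate z-score of nuclear minus cytoplasmic receptor signal below a set negative limit, without overly bright fluorescence or cell loss, cut at about -3.5 in these data, passing the limit was not always enough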;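 also: z-score of nuclear minus cytoplasmic ring GR-EGFP intensity difference per well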
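Buffer or medium – tet-free medium with charcoal-stripped serum · Signal – automated 10x imaging of fixed Hoechst-stained cells · Also added – dexamethasone agonist, 1.0 µM final, for 30 min · Incubation – induction 48 h, compound 1 h, agonist 30 min · Read-out – GR-EGFP nuclear translocation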
bCat nuc transl: modulators of beta-catenin nuclear translocation; HeLa beta-catenin nuclear translocation, immunofluorescence imaging; nuclear translocation activity, % at 5 µM; actives 0.3% (n = 190,000); AID 1665;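 active = nuclear translocation activity above 50% at 5 µM, with a well cell count of 50 or more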;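 also: per-cell ratio of nuclear to cytoplasmic median beta-catenin stain intensity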
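test system = HeLa cells, endogenous beta-catenin | dosing = single 5 µM dose plus 0.02–20 µM confirmation series | times = compound treatment 24 h, 37°C, 5% CO2 | technique = beta-catenin immunofluorescence imaging with DAPI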
Autophagy HCS: alters autophagy in cells; MEF GFP-LC3 puncta imaging; test concentration mostly 10 µM; calls only at 10 µM (by protocol); actives 0.98% (n = 190,000); AID 463193;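 active = percentage of spot-positive cells more than 3 SD above its plate mean, without a fluorescence outlier flag or 80% toxicity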
MT stabilize HCS: stabilizes microtubules in HeLa cells. HeLa tubulin immunostaining HCS, 24 h; share of cells brighter than vehicle mean+2SD. actives 0.83% (n = 200,000). % tubulin-high responders, % at 10 µM;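 active = plate Z-score above 3 for both tubulin-high and condensed-nucleus cell shares, with cell loss under 80%, at 10 µM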;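 also: anti alpha tubulin signal scored within the nucleus-defined area of each cell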
Each line names hits and unclear results; the compound was inactive in the other large screens.

C=CCSc1nnc(-c2sc(-c3ccccc3)nc2C)n1C	none
N#C/C(=C\c1c(Cl)cccc1Cl)c1nc2ccccc2o1	none
COCCCn1c(C)nc2c(c1=O)c1nc3ccccc3nc1n2CCc1ccccc1	none
N#C/C(=C\c1cc2ccccc2nc1N1CCCCC1)C(N)=O	Lmaj promast 76
CCOc1ccc2nc(Cl)c(C3CC(c4ccccc4)=NN3C(=O)c3ccco3)cc2c1 (stereo not given)	CHOP inhibitor 95.8
CCN(CC)CC#CC(OC)(c1ccccc1)c1ccccc1	Lmaj promast 64.3
O=C(CCSc1nnc(-c2ccco2)o1)N1CCOCC1	none
CN(C)CCNCCCOc1ccccc1-c1ccccc1	Lmaj promast 98
Cc1ccc(S(=O)(=O)NNC(=O)NC23CC4CC(CC(C4)C2)C3)cc1	none
CCOC(=O)C1=C(c2ccccc2)Nc2ncnn2C1c1ccc(O)cc1 (stereo not given)	none (no result: Lmaj promast, Autophagy HCS, MT stabilize HCS)
Cc1cc2nc(CS)[nH]c2cc1C	none (no result: Lmaj promast, Autophagy HCS, MT stabilize HCS)
CCOC(=O)C1(CCCc2ccccc2)CCN(C2CCN(C(C)=O)CC2)CC1	Lmaj promast 78
CCc1nc2ccccc2c(NC(=O)CN2CC(C)CC(C)C2)c1C (stereo not given)	none
O=C(Nc1ncc(Cc2ccc(SC(F)F)cc2)s1)c1ccc(OC(F)F)cc1	CHOP inhibitor 72 (no result: bCat nuc transl)
CC(C)C(c1nnnn1Cc1cccs1)N1CCN(C(=O)c2ccco2)CC1 (stereo not given)	none
CC(=O)Nc1c(C)ccc(S(N)(=O)=O)c1C	none
O=C1NC2(CCN(Cc3ccccc3)CC2)Oc2ccccc21	none
N#C/C(=C/c1ccc(-c2ccccc2)o1)c1nc(-c2cccs2)cs1	Autophagy HCS active
O=C(CCCn1c(SCC(=O)NCCc2ccccc2)nc2ccccc2c1=O)NCC1CCCO1 (stereo not given)	none
CCOC(=O)Cc1csc(NC(=O)CSc2nnc(-c3ccncc3)o2)n1	Lmaj promast 51
O=C(NCCCN1CCOCC1)C(=O)NCc1ccccc1Cl	none
COc1ccc(-c2cc(C(F)(F)F)nc(N3CCOCC3)n2)cc1OC	none
C/C(=N\NC(=O)CCc1ccc(S(=O)(=O)N2CCOCC2)cc1)c1ccc(Br)cc1	none
Cc1onc(-c2c(Cl)cccc2Cl)c1C(=O)N1CCSCC1	none (no result: Lmaj promast, Autophagy HCS, MT stabilize HCS)
Cc1nn(C)cc1CN1CCCC(C(=O)c2ccc(-c3ccccc3)c(F)c2)C1 (stereo not given)	Lmaj promast 97
CCOC(=O)Nc1cc(C)ccc1OC	none (no result: bCat nuc transl)
CCOc1ccc(C(CC(=O)O)NC(=O)C(Sc2ccccc2)c2ccccc2)cc1 (stereo not given)	none
NC(=O)c1ccccc1NC(=O)CCc1ccccc1	none
Cc1ccc(N2C(=O)C3C4C=CC(CNC(=S)Nc5ccc(F)cc5)(O4)C3C2=O)cc1 (stereo not given)	Lmaj promast 66.5
COc1ccc(C(NC(=O)/C=C/c2ccco2)c2ccc(OC)c(OC)c2)cc1OC	none
CCCNC(=O)c1c(N)n(-c2cccc(OC)c2)c2nc3ccccc3nc12	CHOP inhibitor 89
C/C(=N/NC(=O)CC1N=C(Cc2ccccc2)NNC1=O)c1cccnc1 (stereo not given)	none
COC(=O)c1cc(OC)c(OC)cc1NCC(=O)Nc1cccc(C(F)(F)F)c1	Lmaj promast 74
CCN(CC)c1ccc(/C=C/C(=O)C2C(=O)C=C(C)OC2=O)cc1 (stereo not given)	Autophagy HCS active
O=c1[nH]c(/C=C/c2ccccc2OC(F)F)nc2c1cnn2-c1ccccc1	Lmaj promast 62.2
COC(=O)c1cc(NS(=O)(=O)c2ccc(N3CCC(C)CC3)c([N+](=O)[O-])c2)cc(C(=O)OC)c1	none
CC(=O)c1cc(-c2ccccc2)n(CC(=O)Nc2cccc(C)c2)c1C	Lmaj promast 64
COc1ccc(C(=O)NCc2ccccc2)cc1S(=O)(=O)N1CCCc2ccccc21	Lmaj promast 61
COc1ccccc1CNC(=O)c1ccc2nc3[nH]c4ccccc4c3nc2c1	CHOP inhibitor 100
CCN(CC)S(=O)(=O)c1cccc(NC(=O)COC(=O)C2CC3C=CC2C3)c1 (stereo not given)	none
COc1cc(SC)ccc1C(=O)Nc1nccs1	none
Clc1ccc(OCCCN2CCCC2)cc1Cl	Lmaj promast 91.2
Cc1onc(-c2ccccc2Cl)c1C(=O)Nc1cccc(-c2nc3ncccn3c2C)c1	none
CC(NC(=S)Nc1ccccc1Cl)C(c1cccs1)N1CCCC1 (stereo not given)	Lmaj promast 84 (no result: bCat nuc transl)
COc1cc(C2NC(=O)C(C#N)=C(Nc3cccc(C)c3)S2)ccc1O (stereo not given)	none (no result: Lmaj promast, Autophagy HCS, MT stabilize HCS)
O=S(=O)(c1ccc(N2CCN(CCO)CC2)nc1)N1CCCCC1	Lmaj promast 60
N=c1c2c(-c3ccccc3)c(-c3ccccc3)n(Cc3ccco3)c2ncn1Cc1ccccc1	Lmaj promast 100, CHOP inhibitor 85, Autophagy HCS active (no result: bCat nuc transl)
O=C(/C=C/c1cccc(OCc2ccccc2)c1)c1cccnc1	Lmaj promast 99.7
CC(C)(C)C(=O)Cn1ncc(N2CCOCC2)c(Br)c1=O	none
CN(C)NC(=S)NC1(C)CCS(=O)(=O)C1 (stereo not given)	none (no result: Lmaj promast, Autophagy HCS, MT stabilize HCS)
COc1cc(/C=N\Nc2nc3ccccc3[nH]2)cc(OC)c1OC	Lmaj promast 57
CCOC(=O)c1cccc(P(C)(C)=O)c1	none
COc1ccc(C(=O)c2c[nH]c(C(=O)NCc3cccs3)c2)cc1	none
O=C(CNC(=O)c1ccc(N2C(=O)c3ccccc3C2=O)cc1)OCC(=O)c1cccc2ccccc12	Lmaj promast 62
CC1Sc2n(c3ccccc3[n+]2C)N=C1c1ccccc1 (stereo not given)	Lmaj promast 99
C=CCn1c(SCC(=O)Nc2sccc2C(N)=O)nc2ccccc2c1=O	none
COc1ccccc1NS(=O)(=O)c1cc(NC(=O)c2ccco2)ccc1N1CCOCC1	Lmaj promast 99.8
O=C(CNC(=O)c1ccc(N2C(=O)c3ccccc3C2=O)cc1)OCC(=O)c1ccccc1	Lmaj promast 62
O=C(Nc1cc(Cl)ccc1Cl)c1ccc(OC(=O)c2ccco2)cc1	none (no result: bCat nuc transl)
O=C1c2ccc3c4c(ccc(c24)C(=O)N1c1cccc(O)c1)CC3	CHOP inhibitor 93.1
CN1CCN(C(=S)c2cn(Cc3ccccc3)c3ccccc23)CC1	none
COC(=O)N1CC(=O)N(OC)C1c1ccc(Cl)cc1Cl (stereo not given)	none
CCN(CC)CCn1c(=S)[nH]c2cc(C(=O)N3CC=C(c4ccccc4)CC3)ccc2c1=O	none
CC1CCN(CCC(=O)Nc2ccc3c(c2)CCC3)CC1	Lmaj promast 84
